In ChEMBL document CHEMBL1155278, “3,4-Diaryl-isoxazoles and -imidazoles as potent dual inhibitors of p38alpha mitogen activated protein kinase and casein kinase 1delta” (J Med Chem, 2009):

Legend:
[1] = target: Dual specificity mitogen-activated protein kinase kinase 1 (Homo sapiens) (UniProt Q02750); test: Inhibition of MKK1 at 0.1 uM by Cherenkov counting in presence of 5 uM ATP
Outline: (§1)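 Single-concentration selectivity screen at 0.1 μM against a panel of 76 protein kinases. Each kinase was run at an ATP level approximating its Km for ATP. Output is mean residual activity as % of the control assay without compound, n = 3 ± SD.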

[2] = target: Mitogen-activated protein kinase 9 (Homo sapiens) (UniProt P45984); test: Inhibition of JNK2 assessed as residual activity at 0.1 uM by Cherenkov counting relative to control in presence of 20 uM ATP; outline: as §1
Chain of Mitogen-activated protein kinase 9 (Homo sapiens) (P45984 whole entry, looked up): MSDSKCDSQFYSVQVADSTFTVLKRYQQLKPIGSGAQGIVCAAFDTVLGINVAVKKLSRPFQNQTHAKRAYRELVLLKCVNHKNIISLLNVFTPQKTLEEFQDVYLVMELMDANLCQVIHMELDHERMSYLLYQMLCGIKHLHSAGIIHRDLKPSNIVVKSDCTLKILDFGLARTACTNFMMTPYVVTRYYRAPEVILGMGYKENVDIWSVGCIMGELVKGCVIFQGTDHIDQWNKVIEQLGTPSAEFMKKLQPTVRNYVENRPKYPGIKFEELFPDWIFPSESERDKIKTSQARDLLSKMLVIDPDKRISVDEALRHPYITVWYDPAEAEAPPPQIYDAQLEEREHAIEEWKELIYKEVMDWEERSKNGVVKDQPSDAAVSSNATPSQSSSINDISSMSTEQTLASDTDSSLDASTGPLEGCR

[3] = target: Mitogen-activated protein kinase 11 (Homo sapiens) (UniProt Q15759); test: Inhibition of p38beta assessed as residual activity at 0.1 uM by Cherenkov counting relative to control
Chain of Mitogen-activated protein kinase 11 (Homo sapiens) (Q15759 whole entry): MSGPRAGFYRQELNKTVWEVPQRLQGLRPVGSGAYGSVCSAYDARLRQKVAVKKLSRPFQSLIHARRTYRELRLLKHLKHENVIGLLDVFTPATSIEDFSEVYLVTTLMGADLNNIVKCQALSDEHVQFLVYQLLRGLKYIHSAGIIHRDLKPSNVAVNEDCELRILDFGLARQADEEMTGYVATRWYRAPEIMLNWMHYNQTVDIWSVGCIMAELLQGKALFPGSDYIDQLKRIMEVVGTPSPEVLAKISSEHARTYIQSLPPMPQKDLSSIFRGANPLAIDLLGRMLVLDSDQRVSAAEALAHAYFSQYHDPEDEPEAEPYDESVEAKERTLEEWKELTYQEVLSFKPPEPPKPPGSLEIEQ
Outline: (§2)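 Single-concentration screen at 0.1 μM in a 76-kinase panel. ATP for each kinase was set near its Km for ATP. Residual activity is given as a percentage of control assays without compound, mean of n = 3 ± SD.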

[4] = target: T1, Protein kinase C zeta type (Homo sapiens) (UniProt Q05513); test: Inhibition of PKCzeta assessed as residual activity at 0.1 uM by Cherenkov counting relative to control in presence of 5 uM ATP; outline: as §2
T1 sequence (whole entry): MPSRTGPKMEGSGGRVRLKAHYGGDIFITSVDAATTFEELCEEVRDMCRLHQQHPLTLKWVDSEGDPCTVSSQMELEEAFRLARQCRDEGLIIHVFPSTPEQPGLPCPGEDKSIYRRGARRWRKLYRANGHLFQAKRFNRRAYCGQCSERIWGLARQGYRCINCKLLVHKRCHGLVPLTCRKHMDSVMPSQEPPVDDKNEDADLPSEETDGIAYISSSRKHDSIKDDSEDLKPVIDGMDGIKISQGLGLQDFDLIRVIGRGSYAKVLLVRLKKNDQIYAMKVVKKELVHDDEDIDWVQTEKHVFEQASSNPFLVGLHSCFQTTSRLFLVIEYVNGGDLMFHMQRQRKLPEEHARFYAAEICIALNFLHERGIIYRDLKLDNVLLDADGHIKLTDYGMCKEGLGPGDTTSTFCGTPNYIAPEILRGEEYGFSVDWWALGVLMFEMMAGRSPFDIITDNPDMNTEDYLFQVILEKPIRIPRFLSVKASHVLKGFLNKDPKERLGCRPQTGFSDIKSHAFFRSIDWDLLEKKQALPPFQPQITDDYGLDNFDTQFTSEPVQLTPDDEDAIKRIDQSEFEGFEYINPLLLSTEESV

[5] = target: Serine/threonine-protein kinase Chk2 (Homo sapiens) (UniProt O96017); test: Inhibition of CHK2 assessed as residual activity at 0.1 uM by Cherenkov counting relative to control in presence of 20 uM ATP
Chain of Serine/threonine-protein kinase Chk2 (Homo sapiens) (O96017 whole entry): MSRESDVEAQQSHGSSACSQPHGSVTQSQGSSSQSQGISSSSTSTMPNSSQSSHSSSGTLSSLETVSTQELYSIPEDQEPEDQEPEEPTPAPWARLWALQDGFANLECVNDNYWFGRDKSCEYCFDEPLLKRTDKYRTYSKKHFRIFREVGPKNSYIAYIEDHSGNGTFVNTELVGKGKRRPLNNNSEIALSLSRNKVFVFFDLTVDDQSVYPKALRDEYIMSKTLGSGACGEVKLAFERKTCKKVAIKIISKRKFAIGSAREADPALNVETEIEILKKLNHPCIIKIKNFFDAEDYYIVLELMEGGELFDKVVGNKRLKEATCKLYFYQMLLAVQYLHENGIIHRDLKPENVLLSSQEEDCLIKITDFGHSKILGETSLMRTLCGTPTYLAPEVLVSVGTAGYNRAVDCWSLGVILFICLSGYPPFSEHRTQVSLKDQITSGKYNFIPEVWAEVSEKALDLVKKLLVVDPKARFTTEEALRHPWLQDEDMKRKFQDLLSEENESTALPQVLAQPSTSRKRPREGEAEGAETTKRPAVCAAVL
Outline: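 Single-concentration screen at 0.1 µM across a panel of 76 protein kinases. Each kinase was run at an ATP concentration approximating its ATP Km. Results are % mean residual activity versus control assays without compound (n = 3 ± SD).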

[6] = target: Serine/threonine-protein kinase Nek6 (Homo sapiens) (UniProt Q9HC98); test: Inhibition of NEK6 assessed as residual activity at 0.1 uM by Cherenkov counting relative to control in presence of 50 uM ATP; outline: as §1
Chain of Serine/threonine-protein kinase Nek6 (Homo sapiens) (Q9HC98 whole entry): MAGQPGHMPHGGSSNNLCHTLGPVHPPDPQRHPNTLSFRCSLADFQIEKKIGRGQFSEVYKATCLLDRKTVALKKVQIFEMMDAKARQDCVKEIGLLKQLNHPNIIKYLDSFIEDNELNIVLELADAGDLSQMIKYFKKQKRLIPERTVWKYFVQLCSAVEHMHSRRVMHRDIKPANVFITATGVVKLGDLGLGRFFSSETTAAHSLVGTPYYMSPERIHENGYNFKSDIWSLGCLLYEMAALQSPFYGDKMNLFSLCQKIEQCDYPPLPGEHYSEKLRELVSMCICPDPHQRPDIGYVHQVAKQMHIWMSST

[7] = target: RAC-alpha serine/threonine-protein kinase (Homo sapiens) (UniProt P31749); test: Inhibition of PKBalpha assessed as residual activity at 10 uM by Cherenkov counting relative to control in presence of 5 uM ATP
Chain of RAC-alpha serine/threonine-protein kinase (Homo sapiens) (P31749 whole entry): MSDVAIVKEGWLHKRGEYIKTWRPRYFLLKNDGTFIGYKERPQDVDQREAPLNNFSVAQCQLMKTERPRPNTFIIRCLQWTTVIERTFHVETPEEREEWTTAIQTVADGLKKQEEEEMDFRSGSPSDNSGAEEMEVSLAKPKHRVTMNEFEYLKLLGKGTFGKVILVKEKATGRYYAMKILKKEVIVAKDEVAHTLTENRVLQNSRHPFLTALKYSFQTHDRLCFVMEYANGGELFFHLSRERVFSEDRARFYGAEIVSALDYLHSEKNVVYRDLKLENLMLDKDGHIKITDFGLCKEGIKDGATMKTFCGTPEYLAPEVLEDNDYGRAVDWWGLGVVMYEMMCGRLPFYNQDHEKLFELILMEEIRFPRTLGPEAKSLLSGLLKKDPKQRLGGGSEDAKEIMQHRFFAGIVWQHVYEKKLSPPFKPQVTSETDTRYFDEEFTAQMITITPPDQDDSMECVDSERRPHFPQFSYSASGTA
Outline: (§3)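 Single-concentration profiling at 10 μM in a 78-kinase panel. Kinase activity is expressed as a percentage of control assays run without compound.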

[8] = target: T2, Serine/threonine-protein kinase D1 (Homo sapiens) (UniProt Q15139); test: Inhibition of PKD1 assessed as residual activity at 10 uM by Cherenkov counting relative to control in presence of 50 uM ATP; outline: as §3
T2 sequence (whole entry): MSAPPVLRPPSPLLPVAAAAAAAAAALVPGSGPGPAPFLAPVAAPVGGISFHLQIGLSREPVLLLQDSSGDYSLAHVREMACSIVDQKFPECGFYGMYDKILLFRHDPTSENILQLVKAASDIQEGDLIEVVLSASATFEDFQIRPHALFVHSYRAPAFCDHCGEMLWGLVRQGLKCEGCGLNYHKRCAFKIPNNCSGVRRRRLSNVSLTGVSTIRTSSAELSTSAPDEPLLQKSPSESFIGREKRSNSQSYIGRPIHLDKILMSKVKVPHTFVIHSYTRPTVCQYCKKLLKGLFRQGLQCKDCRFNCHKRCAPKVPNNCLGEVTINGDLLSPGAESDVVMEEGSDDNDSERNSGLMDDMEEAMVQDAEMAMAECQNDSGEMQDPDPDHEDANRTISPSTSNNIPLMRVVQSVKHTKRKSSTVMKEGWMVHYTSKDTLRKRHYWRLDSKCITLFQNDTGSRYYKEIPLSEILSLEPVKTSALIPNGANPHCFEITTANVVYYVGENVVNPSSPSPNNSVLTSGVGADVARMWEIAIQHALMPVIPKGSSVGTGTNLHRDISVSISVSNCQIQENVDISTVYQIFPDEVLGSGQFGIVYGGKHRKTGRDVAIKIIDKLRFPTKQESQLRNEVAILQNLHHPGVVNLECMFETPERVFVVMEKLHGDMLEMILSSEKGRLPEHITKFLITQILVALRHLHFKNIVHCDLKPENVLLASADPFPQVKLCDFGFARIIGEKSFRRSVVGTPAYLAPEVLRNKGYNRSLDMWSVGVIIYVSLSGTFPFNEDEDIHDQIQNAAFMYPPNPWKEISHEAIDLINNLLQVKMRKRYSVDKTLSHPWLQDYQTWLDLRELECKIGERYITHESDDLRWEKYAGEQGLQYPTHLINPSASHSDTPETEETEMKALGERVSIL

[9] = target: Maternal embryonic leucine zipper kinase (Homo sapiens) (UniProt Q14680); test: Inhibition of MELK assessed as residual activity at 10 uM by Cherenkov counting relative to control in presence of 50 uM ATP
Chain of Maternal embryonic leucine zipper kinase (Homo sapiens) (Q14680 whole entry, looked up, canonical isoform): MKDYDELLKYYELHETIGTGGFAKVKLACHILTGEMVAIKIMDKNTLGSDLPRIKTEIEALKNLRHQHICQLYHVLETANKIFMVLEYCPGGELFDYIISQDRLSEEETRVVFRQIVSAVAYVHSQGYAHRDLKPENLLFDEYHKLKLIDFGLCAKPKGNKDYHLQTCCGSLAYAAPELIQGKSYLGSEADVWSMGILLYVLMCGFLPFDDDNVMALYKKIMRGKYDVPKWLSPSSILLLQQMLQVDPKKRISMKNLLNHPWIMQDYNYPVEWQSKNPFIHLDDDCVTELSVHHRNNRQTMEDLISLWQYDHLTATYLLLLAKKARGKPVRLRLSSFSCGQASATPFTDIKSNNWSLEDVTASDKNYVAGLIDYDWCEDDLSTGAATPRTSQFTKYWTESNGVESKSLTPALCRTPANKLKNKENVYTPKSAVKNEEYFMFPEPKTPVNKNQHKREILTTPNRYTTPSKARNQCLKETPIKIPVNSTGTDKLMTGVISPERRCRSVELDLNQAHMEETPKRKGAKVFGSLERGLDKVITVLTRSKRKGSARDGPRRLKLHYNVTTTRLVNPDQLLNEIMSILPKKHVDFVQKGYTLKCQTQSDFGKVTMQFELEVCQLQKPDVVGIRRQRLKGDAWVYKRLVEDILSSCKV

[10] = target: Casein kinase I isoform delta (Homo sapiens, UniProt P48730); test: Inhibition of CK1delta assessed as residual activity at 10 uM by Cherenkov counting relative to control in presence of 20 uM ATP
Chain of Casein kinase I isoform delta (P48730 whole entry, looked up, canonical isoform): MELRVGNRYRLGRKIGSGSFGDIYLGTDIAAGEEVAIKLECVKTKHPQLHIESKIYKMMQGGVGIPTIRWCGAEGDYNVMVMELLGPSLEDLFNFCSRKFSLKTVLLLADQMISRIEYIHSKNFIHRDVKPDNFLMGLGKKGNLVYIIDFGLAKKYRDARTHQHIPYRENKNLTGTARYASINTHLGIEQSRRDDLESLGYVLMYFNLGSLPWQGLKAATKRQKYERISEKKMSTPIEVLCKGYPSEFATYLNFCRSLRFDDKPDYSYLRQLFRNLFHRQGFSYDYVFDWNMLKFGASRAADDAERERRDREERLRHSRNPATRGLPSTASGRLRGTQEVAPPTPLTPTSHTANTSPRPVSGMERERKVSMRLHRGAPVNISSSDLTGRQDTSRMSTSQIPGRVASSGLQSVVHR
Outline: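 CK1δ tested within a 78-protein-kinase panel with compound at 10 µM. Activity is expressed as a percentage of kinase activity relative to control assays run without compound.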

[11] = target: Dual specificity tyrosine-phosphorylation-regulated kinase 1A (Homo sapiens) (UniProt Q13627); test: Inhibition of DYRK1A assessed as residual activity at 10 uM by Cherenkov counting relative to control in presence of 50 uM ATP
Outline: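 Single-point profiling at 10 µM in a panel of 78 protein kinases. Kinase activity is expressed as a percentage relative to control assays without compound.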

[12] = target: Serine/threonine-protein kinase pim-3 (Homo sapiens) (UniProt Q86V86); test: Inhibition of PIM3 assessed as residual activity at 10 uM by Cherenkov counting relative to control in presence of 20 uM ATP

Chain of Dual specificity mitogen-activated protein kinase kinase 1 (Homo sapiens) (Q02750 whole entry): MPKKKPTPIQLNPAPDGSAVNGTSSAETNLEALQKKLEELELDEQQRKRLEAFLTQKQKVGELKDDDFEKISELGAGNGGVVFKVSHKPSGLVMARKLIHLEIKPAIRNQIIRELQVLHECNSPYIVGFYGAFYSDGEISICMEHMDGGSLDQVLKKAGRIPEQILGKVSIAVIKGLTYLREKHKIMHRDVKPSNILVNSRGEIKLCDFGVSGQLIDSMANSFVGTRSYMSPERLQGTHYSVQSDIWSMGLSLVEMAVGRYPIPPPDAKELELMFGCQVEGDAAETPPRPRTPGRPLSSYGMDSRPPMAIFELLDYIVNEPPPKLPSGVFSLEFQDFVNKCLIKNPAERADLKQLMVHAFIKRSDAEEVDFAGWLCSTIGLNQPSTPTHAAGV

inhibition [1] [%] | Activity [2] [%] | Activity [3] [%] | Activity [4] [%] | Activity [5] [%] | Activity [6] [%] | Activity [7] [%] | Activity [8] [%] | Activity [9] [%] | Activity [10] [%] | Activity [11] [%] | Activity [12] [%] | Compound
82 | 12 | 46 | 83 | 85 | 111 |  |  |  |  |  |  | COc1ccc(/C=C/C(=O)Nc2cc(-c3[nH]c([S+](C)[O-])nc3-c3ccc(F)cc3)ccn2)c(OC)c1 (centres undefined)
 |  |  |  |  |  | 94 | 89 | 108 | 55 | 95 | 78 | CC(C)c1noc(-c2ccc(F)cc2)c1-c1ccncc1
 |  |  |  |  |  | 94 | 60 | 78 | 6 | 100 | 81 | CC(C)c1onc(-c2ccc(F)cc2)c1-c1ccncc1
73 | 31 | 17 | 79 | 79 | 90 |  |  |  |  |  |  | COc1ccc(/C=C/C(=O)Nc2cc(-c3[nH]c(SC)nc3-c3ccc(F)cc3)ccn2)c(OC)c1
